Screening results from PubChem.
S100A4 MyoIIA: inhibitors of S100A4-myosin IIA peptide binding, primary screen, biochemical, fluorescence polarization, TAMRA-MyoIIA peptide. Protein S100-A4 (Homo sapiens), P26447. inhibition, % at 10.7 µM. hit rate 0.14% among 360,000. AID 652163, 2013;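 active = mean inhibition of at least 70% across replicates, with every replicate also reaching that level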
Target sequence (P26447 whole entry, looked up): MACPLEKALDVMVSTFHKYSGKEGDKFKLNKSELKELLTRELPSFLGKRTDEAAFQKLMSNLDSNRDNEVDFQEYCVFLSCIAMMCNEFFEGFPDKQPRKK
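Material: human S100A4 monomer with TAMRA-labelled myosin IIA peptide; buffer or medium: HEPES pH 7.2 with CaCl2, KCl, NaCl, DTT, Triton; compound dosing: one concentration per compound; schedule: 5 min incubation before reading; benchmarks: neutral control DMSO, positive control TFP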
SIRT5 block: SIRT5 desuccinylase inhibitors, primary screen, biochemical, fluorescence imaging, single point, set 5; NAD-dependent protein deacylase sirtuin-5, mitochondrial (Homo sapiens), Q9NXA8; Purified SirT5, succinyl-peptide AMC, trypsin-coupled fluorescence; inhibition, % at 15 µM; hit rate 1.1% among 330,000; AID 652115, 2013; in the data active = inhibition above about 15%
Target sequence (Q9NXA8 whole entry, looked up): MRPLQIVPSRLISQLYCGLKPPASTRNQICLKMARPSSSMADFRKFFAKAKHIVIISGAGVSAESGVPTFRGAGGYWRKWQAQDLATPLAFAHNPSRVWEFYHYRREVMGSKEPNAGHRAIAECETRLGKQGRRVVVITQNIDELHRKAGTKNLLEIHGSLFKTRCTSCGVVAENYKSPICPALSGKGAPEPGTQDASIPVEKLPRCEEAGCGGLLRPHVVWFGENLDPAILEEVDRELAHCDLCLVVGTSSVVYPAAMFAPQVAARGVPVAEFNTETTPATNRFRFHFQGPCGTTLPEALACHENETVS
DENV2 CPE: inhibitors of DENV2 cytopathic effect, primary screen, cell-based, plate reader, single concentration; DENV2-infected cells, cytopathic effect rescue; CPE inhibition, % at 9.99 µM; hit rate 1.7% among 350,000; in the data active = CPE inhibition above about 20%, passing the limit was not always enough; tested in BHK-21 cells;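 note: 0% = median of neutral control wells and 100% = median of positive control wells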
PGC1a acetyl inh: inhibitors of PGC1a acetylation signal, primary screen, cell-based, U2OS, AlphaScreen, inhibitor mode; AlphaScreen anti-acetyl-lysine; with virally co-expressed GCN5 acetyltransferase; inhibition, % at 15.6 µM; hit rate 0.17% among 350,000; AID 651687, 2012;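 active = every replicate shows inhibition of at least 40%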;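 note: 0% = neutral control wells and 100% = positive control wells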
C2C12 statin: suppressors of statin myotoxicity in C2C12 myotubes, primary screen, cell-based, single point, plate reader | C2C12 myotubes + simvastatin, ATP luminescence, 48 h; scaled: DMSO 0, geranylgeraniol control 100 | rescue of ATP level, % at 7.49 µM | AID 602340, 2012 | hit rate 0.78% among 330,000;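 active = mean ATP rescue above about 67%, or every replicate alone reaching that limit, limit read from the data, passing the limit was not always enough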;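 note: myotubes were challenged with 10 µM simvastatin during compound exposure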
* = called active by the depositor. Sampled rows, rich in hits. Any-hit rate of the full collection: about 2.9%.

What do the screens show for `COc1ccc(-c2ccc3n(c2=O)C[C@H]2[C@H](CO)[C@@H](C(=O)NCCN4CCCCC4)N(C)[C@@H]32)cc1`?
S100A4 MyoIIA: 2.6; SIRT5 block: -27.8; DENV2 CPE: 33.5*

Results for O=C(CCN1CCCCC1)N[C@@H]1C=C[C@H](CC(=O)N2CCC(Cc3ccccc3)CC2)O[C@H]1CO ?
S100A4 MyoIIA: 0.6; SIRT5 block: 15.3*; DENV2 CPE: 2.6; PGC1a acetyl inh: 8.1; C2C12 statin: 5.9

Results for COc1ccc(S(=O)(=O)N2CCN(Cc3cccc(Cl)c3)CC2)cc1 ?
PGC1a acetyl inh: -2.3; C2C12 statin: 105.3*

What do the screens show for `NC(=O)c1ccccc1NC(=O)COC(=O)C1(c2ccccc2)CC1`?
S100A4 MyoIIA: 0.0; SIRT5 block: -2.6; DENV2 CPE: 32.4*; PGC1a acetyl inh: 9.3; C2C12 statin: 4.9

What do the screens show for `Cc1ccc(S(=O)(=O)N(C)C[C@H]2OCCCC[C@H](C)Oc3ccc(NC(=O)c4ccccc4)cc3C(=O)N([C@H](C)CO)C[C@@H]2C)cc1`?
S100A4 MyoIIA: -6.9; SIRT5 block: 8.0; DENV2 CPE: -5.1; PGC1a acetyl inh: -2.9

How did O=C(Nc1cc(F)ccc1F)N[C@@H]1CC[C@H](CCNC(=O)c2cnccn2)O[C@H]1CO do in these assays?
S100A4 MyoIIA: 11.9; SIRT5 block: 3.6; DENV2 CPE: 32.5*; PGC1a acetyl inh: 3.5; C2C12 statin: -7.0

What do the screens show for `COc1cc(C#Cc2c(C=O)n(C)c3ccccc23)cc(OC)c1`?
S100A4 MyoIIA: 1.9; SIRT5 block: 32.0*; DENV2 CPE: -13.0; PGC1a acetyl inh: 13.3; C2C12 statin: 9.7

Results for Nc1nc2n[nH]nc2c(=O)[nH]1 ?
S100A4 MyoIIA: -3.0; DENV2 CPE: -1.3; PGC1a acetyl inh: -15.7; C2C12 statin: 90.1*

How did COc1ccc(CCNC(=O)Cc2nn(C)c(=O)c3ccccc23)cc1OC do in these assays?
PGC1a acetyl inh: 7.3

How did COc1ccc(CN(C)C[C@H]2OCCCC[C@@H](C)Oc3ccc(NC(=O)NC4CCCCC4)cc3C(=O)N([C@H](C)CO)C[C@H]2C)cc1 do in these assays?
S100A4 MyoIIA: 6.7; SIRT5 block: 18.7*; DENV2 CPE: -8.0; PGC1a acetyl inh: -14.0

Results for CC(=O)N(C)C[C@H]1Oc2cc(C#Cc3cccc(F)c3)ccc2S(=O)(=O)N([C@H](C)CO)C[C@H]1C ?
S100A4 MyoIIA: -26.7; SIRT5 block: 5.5; DENV2 CPE: -0.2; PGC1a acetyl inh: -11.1; C2C12 statin: 26.9

How did CCC(=O)c1ccc(OCC(=O)O)cc1 do in these assays?
PGC1a acetyl inh: -7.2; C2C12 statin: 106.8*

What do the screens show for `O=S1(=O)[C@H]2C[C@@H]3C=C[C@@]2(CN1Cc1ccc(Cl)cc1)O3`?
S100A4 MyoIIA: 0.8; SIRT5 block: -1.2; DENV2 CPE: inconclusive; C2C12 statin: -2.7

What do the screens show for `Cc1ccc(S(=O)(=O)N(C)C[C@@H]2OCCCC[C@@H](C)Oc3ccc(NS(=O)(=O)c4ccc(Cl)cc4)cc3C(=O)N([C@H](C)CO)C[C@H]2C)cc1`?
S100A4 MyoIIA: -46.0; SIRT5 block: 23.4*; DENV2 CPE: -7.4; PGC1a acetyl inh: -15.4; C2C12 statin: 7.4

What do the screens show for `COc1ccc(S(=O)(=O)N(C)C[C@@H]2Oc3ccc(NC(=O)CCC(F)(F)F)cc3CC(=O)N([C@@H](C)CO)C[C@H]2C)cc1`?
S100A4 MyoIIA: 1.6; SIRT5 block: 1.2; DENV2 CPE: 25.4*; PGC1a acetyl inh: -11.3; C2C12 statin: 6.2

How did CS(=O)(=O)Nc1ccc(C(=O)Nc2ccccc2C(=O)N2CCCC2)cc1 do in these assays?
PGC1a acetyl inh: 17.5; C2C12 statin: 90.1*

What do the screens show for `C[C@@H]1CN([C@H](C)CO)C(=O)c2cccc(NC(=O)c3ccncc3)c2O[C@H]1CN(C)S(C)(=O)=O`?
S100A4 MyoIIA: -2.4; SIRT5 block: 35.7*; DENV2 CPE: 12.0; PGC1a acetyl inh: 4.9; C2C12 statin: -11.4

Results for COC(=O)[C@@H]1[C@@H](CO)[C@@H]2Cn3c(ccc(-c4ccccc4)c3=O)[C@@H]2N1CC1CCCCC1 ?
DENV2 CPE: 33.3*; C2C12 statin: 16.8

How did Cc1cc(Nc2cccc(Br)c2)cc(=O)n1-c1cccc(Br)c1 do in these assays?
S100A4 MyoIIA: -0.8; DENV2 CPE: inconclusive

Results for Cc1cccc(NC2=C(NCCO)C(=O)c3ccccc3C2=O)c1 ?
S100A4 MyoIIA: 2.5; SIRT5 block: 1.9; DENV2 CPE: -0.4; PGC1a acetyl inh: 12.6

How did COc1ccc(CN(C)C[C@H]2Oc3ccc(NC(=O)CCC(F)(F)F)cc3C(=O)N([C@H](C)CO)C[C@H]2C)cc1 do in these assays?
S100A4 MyoIIA: 1.2; SIRT5 block: -2.4; DENV2 CPE: 2.4; PGC1a acetyl inh: 4.8; C2C12 statin: 1.8

What do the screens show for `CN(C)CCCNc1oc(-c2ccc(Cl)cc2)nc1S(=O)(=O)c1ccccc1`?
S100A4 MyoIIA: -0.6; SIRT5 block: -1.1; DENV2 CPE: 38.5*; PGC1a acetyl inh: -2.0; C2C12 statin: -17.6

Results for COc1cccc(NC(=O)C[C@H]2CC[C@@H]3[C@H](COc4ccc(NC(=O)c5ccccc5F)cc4C(=O)N3C)O2)c1 ?
S100A4 MyoIIA: 1.2; SIRT5 block: -0.4; DENV2 CPE: -10.8; PGC1a acetyl inh: -4.0; C2C12 statin: -55.0

What do the screens show for `COc1ccc(CNC(=O)C[C@H]2CC[C@H]3[C@@H](COc4ccc(NC(=O)C(C)C)cc4C(=O)N3C)O2)cc1`?
PGC1a acetyl inh: 0.1; C2C12 statin: -0.5

What do the screens show for `O=C(c1ccccc1F)N1C[C@H]2[C@@H](c3ccccc31)[C@@H](CO)N2C(=O)Nc1ccccc1`?
PGC1a acetyl inh: 0.3; C2C12 statin: -4.2

What do the screens show for `CCOc1ccc(OCC)c(S(=O)(=O)n2ccnc2C)c1`?
S100A4 MyoIIA: 1.6; SIRT5 block: -1.9; DENV2 CPE: -4.2; C2C12 statin: -1.7
